From PubChem BioAssay AID493037 (Johns Hopkins Ion Channel Center, 2011)

What follows are compounds tested against Potassium voltage-gated channel subfamily KQT member 2 (Rattus norvegicus) (UniProt O88943) (assay: rat KCNQ2 channel activators, dose response, cell-based, FluxOR thallium flux, mode of action (AID 493037)). Conditions: KCNQ2-expressing cells, FluxOR thallium flux fluorescence;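 active means compounds that boost KCNQ2 channel thallium flux at some tested dose and yield a dose-response curve; inactive means the rest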.
Summary of the method: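 Test system: CHO cells expressing KCNQ2 potassium channel, loaded with FluxOR dye; Incubation: compound pre-incubation 20 min at room temperature; Measured by: thallium-flux fluorescence using FluxOR thallium-sensitive dye.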

Chain of Potassium voltage-gated channel subfamily KQT member 2 (Rattus norvegicus) (O88943 whole entry, looked up): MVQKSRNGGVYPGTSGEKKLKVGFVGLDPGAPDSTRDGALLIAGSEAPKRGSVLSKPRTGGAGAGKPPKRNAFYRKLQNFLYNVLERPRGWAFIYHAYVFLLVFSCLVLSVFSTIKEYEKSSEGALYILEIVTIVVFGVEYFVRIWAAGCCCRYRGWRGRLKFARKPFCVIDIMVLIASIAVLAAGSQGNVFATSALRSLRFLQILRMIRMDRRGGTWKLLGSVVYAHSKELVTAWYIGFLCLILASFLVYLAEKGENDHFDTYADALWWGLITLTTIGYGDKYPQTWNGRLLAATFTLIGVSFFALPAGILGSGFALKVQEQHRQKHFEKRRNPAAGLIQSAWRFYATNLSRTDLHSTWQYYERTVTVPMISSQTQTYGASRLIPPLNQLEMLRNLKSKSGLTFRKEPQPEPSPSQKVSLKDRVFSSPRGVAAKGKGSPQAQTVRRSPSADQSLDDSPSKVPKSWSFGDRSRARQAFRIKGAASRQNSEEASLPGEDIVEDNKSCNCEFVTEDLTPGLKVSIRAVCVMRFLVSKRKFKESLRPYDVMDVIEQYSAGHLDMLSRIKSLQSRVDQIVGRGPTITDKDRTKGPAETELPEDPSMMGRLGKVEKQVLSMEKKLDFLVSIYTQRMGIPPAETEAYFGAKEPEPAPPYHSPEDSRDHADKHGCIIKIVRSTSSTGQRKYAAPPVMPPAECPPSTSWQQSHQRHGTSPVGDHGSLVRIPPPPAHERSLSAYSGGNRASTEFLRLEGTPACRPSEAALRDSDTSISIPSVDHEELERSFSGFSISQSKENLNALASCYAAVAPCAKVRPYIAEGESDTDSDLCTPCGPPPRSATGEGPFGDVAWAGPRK

EC50, active:
Cc1ccc(C)c(NC(=O)C2CC3CCC2C3)c1 (stereo not given) 1.05 µM, CCCCC(=O)Nc1c(C)cc(C)cc1Cl 3.75 µM, Cc1cc(C)c(NC(=O)C2CC3CCC2C3)c(C)c1 (stereo not given) 0.359 µM, Cc1cccc(C)c1NC(=O)C1CC2CCC1C2 (stereo not given) 2.05 µM, Cc1cc(C)c(NC(=O)CC(C)(C)C)c(Cl)c1 2.1 µM
